Reference: the M2OR odorant receptor database

What was measured:
Conditions in all cases: stereoisomer not certain
UniProt A2ATE5 = biological target: T1, UniProt A2ATE5
T1 sequence (whole entry): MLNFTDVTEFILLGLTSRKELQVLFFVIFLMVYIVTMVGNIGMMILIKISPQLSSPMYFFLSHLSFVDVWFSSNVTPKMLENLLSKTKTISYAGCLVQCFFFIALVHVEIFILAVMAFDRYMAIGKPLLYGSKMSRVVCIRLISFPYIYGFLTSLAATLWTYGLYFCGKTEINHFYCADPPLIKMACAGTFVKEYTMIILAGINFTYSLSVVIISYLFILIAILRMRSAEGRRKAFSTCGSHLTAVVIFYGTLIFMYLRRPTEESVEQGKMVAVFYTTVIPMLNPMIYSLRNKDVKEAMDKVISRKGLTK
Procedure, shortened: (§1)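 Whether a receptor–molecule pair is responsive (active) rests on the original authors' judgment that its measured signal was statistically different from baseline. Pairs without that judgment are non-responsive (inactive). Sources used varied assay methods, commonly transient luciferase assays in mammalian cell lines.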

UniProt A2AVB0 = biological target: T2, UniProt A2AVB0
T2 sequence (whole entry): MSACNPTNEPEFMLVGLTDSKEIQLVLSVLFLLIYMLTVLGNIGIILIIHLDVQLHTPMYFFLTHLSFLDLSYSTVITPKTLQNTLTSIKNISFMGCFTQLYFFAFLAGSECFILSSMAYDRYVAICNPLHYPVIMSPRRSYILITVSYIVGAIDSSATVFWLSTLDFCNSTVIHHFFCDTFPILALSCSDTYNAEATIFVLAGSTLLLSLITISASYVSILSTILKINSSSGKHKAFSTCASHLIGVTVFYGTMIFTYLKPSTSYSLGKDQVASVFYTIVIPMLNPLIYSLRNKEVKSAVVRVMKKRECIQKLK
Procedure, shortened: as §1

UniProt E9PVX1 = biological target: T3, UniProt E9PVX1
T3 sequence (whole entry): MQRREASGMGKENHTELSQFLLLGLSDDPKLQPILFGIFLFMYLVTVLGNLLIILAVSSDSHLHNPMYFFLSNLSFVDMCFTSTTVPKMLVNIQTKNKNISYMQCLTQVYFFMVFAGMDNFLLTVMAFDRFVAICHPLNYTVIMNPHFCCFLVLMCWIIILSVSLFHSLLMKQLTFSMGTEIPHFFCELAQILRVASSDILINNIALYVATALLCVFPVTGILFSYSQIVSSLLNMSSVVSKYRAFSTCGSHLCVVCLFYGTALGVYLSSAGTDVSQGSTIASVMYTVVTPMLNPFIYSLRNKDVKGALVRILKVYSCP
Procedure, shortened: as §1

UniProt E9PZ66 = biological target: T4, UniProt E9PZ66
T4 sequence (whole entry): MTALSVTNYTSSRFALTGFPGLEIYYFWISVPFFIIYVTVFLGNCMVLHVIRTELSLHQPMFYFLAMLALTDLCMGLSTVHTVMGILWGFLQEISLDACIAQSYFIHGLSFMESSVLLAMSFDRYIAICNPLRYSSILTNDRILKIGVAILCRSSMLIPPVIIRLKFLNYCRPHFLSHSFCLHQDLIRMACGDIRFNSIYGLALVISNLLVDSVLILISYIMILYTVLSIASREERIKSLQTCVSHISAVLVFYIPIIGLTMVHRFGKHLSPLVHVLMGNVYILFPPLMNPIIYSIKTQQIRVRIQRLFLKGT
Procedure, shortened: as §1

UniProt E9Q4X7 = biological target: T5, UniProt E9Q4X7
T5 sequence (whole entry): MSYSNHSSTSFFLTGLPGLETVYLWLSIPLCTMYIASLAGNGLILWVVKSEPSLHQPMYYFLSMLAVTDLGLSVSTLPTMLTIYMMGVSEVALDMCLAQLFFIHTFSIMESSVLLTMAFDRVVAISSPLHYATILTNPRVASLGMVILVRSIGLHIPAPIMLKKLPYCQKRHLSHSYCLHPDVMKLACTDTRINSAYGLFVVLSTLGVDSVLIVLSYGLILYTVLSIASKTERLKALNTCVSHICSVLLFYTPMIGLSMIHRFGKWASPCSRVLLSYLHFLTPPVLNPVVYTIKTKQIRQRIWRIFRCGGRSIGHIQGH
Procedure, shortened: as §1

UniProt E9Q546 = biological target: T6, UniProt E9Q546
T6 sequence (whole entry): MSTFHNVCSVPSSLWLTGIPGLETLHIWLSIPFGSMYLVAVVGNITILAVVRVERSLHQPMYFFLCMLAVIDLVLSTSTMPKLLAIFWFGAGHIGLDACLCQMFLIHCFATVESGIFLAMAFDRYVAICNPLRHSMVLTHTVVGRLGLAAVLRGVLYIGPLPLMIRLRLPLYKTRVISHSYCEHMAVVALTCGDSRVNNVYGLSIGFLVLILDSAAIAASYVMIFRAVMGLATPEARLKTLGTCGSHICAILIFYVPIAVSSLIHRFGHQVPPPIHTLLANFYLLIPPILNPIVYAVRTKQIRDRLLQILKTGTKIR
Procedure, shortened: as §1

UniProt E9Q6Z7 = biological target: T7, UniProt E9Q6Z7
T7 sequence (whole entry): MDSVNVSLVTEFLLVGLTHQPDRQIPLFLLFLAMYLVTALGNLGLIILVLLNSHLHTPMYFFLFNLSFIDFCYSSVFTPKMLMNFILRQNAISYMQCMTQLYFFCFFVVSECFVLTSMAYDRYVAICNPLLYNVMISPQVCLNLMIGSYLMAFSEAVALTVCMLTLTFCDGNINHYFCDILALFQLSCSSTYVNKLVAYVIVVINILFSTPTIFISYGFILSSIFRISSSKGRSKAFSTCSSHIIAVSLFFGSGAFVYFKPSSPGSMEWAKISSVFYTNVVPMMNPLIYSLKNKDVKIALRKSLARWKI
Procedure, shortened: as §1

UniProt A2AVB5 = biological target: T8, UniProt A2AVB5
T8 sequence (whole entry): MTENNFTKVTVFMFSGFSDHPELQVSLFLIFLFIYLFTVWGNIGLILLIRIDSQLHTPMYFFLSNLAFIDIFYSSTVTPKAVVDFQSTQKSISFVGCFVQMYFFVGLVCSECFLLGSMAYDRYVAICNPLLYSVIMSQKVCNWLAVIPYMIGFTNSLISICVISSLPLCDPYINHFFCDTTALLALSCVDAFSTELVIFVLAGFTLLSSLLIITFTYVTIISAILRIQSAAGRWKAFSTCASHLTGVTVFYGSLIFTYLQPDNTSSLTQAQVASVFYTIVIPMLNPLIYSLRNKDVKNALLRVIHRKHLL
Procedure, shortened: as §1

UniProt B2RVX8 = biological target: T9, UniProt B2RVX8
T9 sequence (whole entry): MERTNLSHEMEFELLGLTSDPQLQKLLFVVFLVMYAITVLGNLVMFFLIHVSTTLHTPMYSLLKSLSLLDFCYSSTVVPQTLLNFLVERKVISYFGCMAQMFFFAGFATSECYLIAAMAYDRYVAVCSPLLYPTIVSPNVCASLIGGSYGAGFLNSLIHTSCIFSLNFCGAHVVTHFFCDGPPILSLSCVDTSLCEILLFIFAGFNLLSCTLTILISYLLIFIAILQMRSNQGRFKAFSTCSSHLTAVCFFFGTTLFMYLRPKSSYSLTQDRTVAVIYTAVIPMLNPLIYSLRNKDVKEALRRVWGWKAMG
Procedure, shortened: as §1

UniProt K7N609 = biological target: T10, UniProt K7N609
T10 sequence (whole entry): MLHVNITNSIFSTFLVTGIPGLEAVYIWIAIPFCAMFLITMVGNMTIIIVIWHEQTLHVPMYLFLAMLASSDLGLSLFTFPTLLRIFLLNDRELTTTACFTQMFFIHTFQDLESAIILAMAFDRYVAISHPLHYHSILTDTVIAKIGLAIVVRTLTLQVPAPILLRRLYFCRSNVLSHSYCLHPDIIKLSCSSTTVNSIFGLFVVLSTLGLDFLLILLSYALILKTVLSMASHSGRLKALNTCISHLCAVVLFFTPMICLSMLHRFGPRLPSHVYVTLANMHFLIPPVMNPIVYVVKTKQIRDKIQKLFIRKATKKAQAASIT
Procedure, shortened: as §1

UniProt E9PX47 = biological target: T11, UniProt E9PX47
T11 sequence (whole entry): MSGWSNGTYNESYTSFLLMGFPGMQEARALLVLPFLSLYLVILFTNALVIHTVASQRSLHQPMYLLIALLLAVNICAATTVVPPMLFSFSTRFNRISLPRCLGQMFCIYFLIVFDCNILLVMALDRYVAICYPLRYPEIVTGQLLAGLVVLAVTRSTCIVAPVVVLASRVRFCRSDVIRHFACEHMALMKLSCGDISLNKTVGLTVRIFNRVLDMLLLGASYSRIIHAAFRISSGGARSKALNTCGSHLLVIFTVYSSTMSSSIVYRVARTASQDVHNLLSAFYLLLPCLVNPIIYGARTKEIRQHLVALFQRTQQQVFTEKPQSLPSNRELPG
Procedure, shortened: as §1
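Note: active if original authors judged signal statistically different from baseline.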

Compound	odorant receptor agonist call (UniProt A2ATE5)	odorant receptor agonist call (UniProt A2AVB0)	odorant receptor agonist call (UniProt E9PVX1)	odorant receptor agonist call (UniProt E9PZ66)	odorant receptor agonist call (UniProt E9Q4X7)	odorant receptor agonist call (UniProt E9Q546)	odorant receptor agonist call (UniProt E9Q6Z7)	odorant receptor agonist call (UniProt A2AVB5)	odorant receptor agonist call (UniProt B2RVX8)	odorant receptor agonist call (UniProt K7N609)	odorant receptor agonist call (UniProt E9PX47)
CCCCCC(=Cc1ccccc1)C(OC)OC	inactive	inactive	inactive	inactive	inactive	inactive	inactive	–	–	–	–
CCCC=O	inactive	inactive	inactive	inactive	inactive	inactive	inactive	–	–	–	–
O=C(O)C1CCC1	inactive	inactive	inactive	inactive	inactive	inactive	inactive	–	–	–	–
CCC(C)O (stereo unspecified)	inactive	inactive	inactive	inactive	inactive	inactive	inactive	–	–	–	–
C=CC(C)=CCC=C(C)CCC=C(C)C	inactive	inactive	inactive	inactive	inactive	inactive	inactive	–	–	–	–
Cc1ccc(C(C)C)c(O)c1	inactive	inactive	inactive	inactive	inactive	inactive	inactive	–	–	–	–
CC(C)=C1CCC(C)CC1=O (stereo unspecified)	inactive	inactive	inactive	inactive	inactive	inactive	inactive	–	–	–	–
C=C(C)C1CC=C(C)CC1 (stereo unspecified)	inactive	inactive	inactive	inactive	inactive	inactive	inactive	–	–	–	–
COc1ccccc1	inactive	inactive	inactive	inactive	inactive	inactive	inactive	–	–	–	–
C1CCOC1	inactive	inactive	inactive	inactive	inactive	inactive	inactive	–	–	–	–
CNc1ccccc1C(=O)OC	inactive	inactive	inactive	inactive	inactive	inactive	inactive	–	–	–	–
CCc1occc(=O)c1O	active	inactive	inactive	inactive	inactive	inactive	inactive	–	–	–	–
CCOC(=O)CC(C)C	inactive	inactive	inactive	inactive	inactive	inactive	inactive	–	–	–	–
Cc1c(C)c(C)c(C=O)c(C)c1C	inactive	inactive	inactive	inactive	inactive	inactive	inactive	–	–	–	–
Cc1occc1SSc1ccoc1C	inactive	inactive	inactive	inactive	inactive	inactive	inactive	–	–	–	–
Cc1ccc(OC(=O)C(C)C)cc1	inactive	inactive	inactive	inactive	inactive	inactive	inactive	–	–	–	–
CCCCCO	–	–	–	–	–	inactive	–	inactive	inactive	inactive	–
CCCCCCC(=O)[O-].[H+]	–	–	–	–	–	inactive	–	inactive	inactive	inactive	inactive
